Holding throughout (type): functional
Assay [1] has as its system Staphylococcus aureus. Description: Antimicrobial activity against Staphylococcus aureus IFO 3060 at 200 ug/disc after 24 hrs. The settings on record: IFO 3060, 24 h, read-out: IZ.
Assay [2] has as its system Bacillus subtilis. Description: Antimicrobial activity against Bacillus subtilis IFO 3007 at 200 ug/disc after 24 hrs. The settings on record: IFO 3007, 24 h, read-out: IZ.
A further assay concerns Escherichia coli. Description: Antimicrobial activity against Escherichia coli IFO 3301 at 200 ug/disc after 24 hrs. The settings on record: IFO 3301, 24 h, read-out: IZ.
The next assay deals with Pseudomonas aeruginosa. Nature of the assay: Antimicrobial activity against Pseudomonas aeruginosa IFO 3448 at 200 ug/disc. The settings on record: read-out: IZ.
For assay [3], the system named is Candida albicans. Nature of the assay: Antimicrobial activity against Candida albicans IFO 0583 at 200 ug/disc after 48 hrs. Conditions: IFO 0583, 48 h, read-out: IZ.
Assay [4] deals with Rattus norvegicus. Nature of the assay: Antiinflammatory effect on carrageenan-induced paw oedema Sprague-Dawley rat assessed as reduction of paw oedema at 20 mg/kg, ip. On the set-up: scale not given: the % may be the effect or the level left. Conditions: route intraperitoneal. Summed up: (§1)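 Rats in groups of five, acclimatised two days, given compound (20, 40, 60 mg/kg) or indomethacin (10 mg/kg) i.p. as suspension in 1 ml 0.5% aqueous carboxymethyl cellulose 1 h before 0.1 ml 1% carrageenin in saline into right hind plantar tissue; left paw got saline. Paw volume by water plethysmometer at 4 h; % protection vs vehicle control; mean ± S.E.M., Student's t test.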
On the technique in general: Carrageenan injected into the paw causes an acute inflammation.

The subject of assay [5] is Rattus norvegicus. Description: Antiinflammatory effect on carrageenan-induced paw oedema Sprague-Dawley rat assessed as reduction of paw oedema at 40 mg/kg, ip. On the set-up: scale not given: the % may be the effect or the level left. Conditions: route intraperitoneal. In short, it runs like this:
as §1

The subject of assay [6] is Rattus norvegicus. Description: Antiinflammatory effect on carrageenan-induced paw oedema Sprague-Dawley rat assessed as reduction of paw oedema at 60 mg/kg, ip. On the set-up: scale not given: the % may be the effect or the level left. The settings on record: route intraperitoneal. Summed up:
as §1

Assay [7] relates to Staphylococcus aureus. Description: Antimicrobial activity against Staphylococcus aureus IFO 3060 after 24 hrs. The settings on record: IFO 3060, 24 h.
Assay [8] concerns Candida albicans. Description: Antimicrobial activity against Candida albicans IFO 0583 after 48 hrs. Conditions: IFO 0583, 48 h.
Assay [9] has as its system Bacillus subtilis. Description: Antimicrobial activity against Bacillus subtilis IFO 3007 after 24 hrs. The settings on record: IFO 3007, 24 h.

≈ marks a conversion by molar mass, not a printed value. Some results are limits rather than exact numbers.

As to `O=[N+]([O-])c1cc(-c2nnc(C34CC5CC(CC(C5)C3)C4)o2)cc([N+](=O)[O-])c1`, the zone of inhibition at 200 µg/disc in the assay on Staphylococcus aureus [1], in the assay with Bacillus subtilis [2], with Escherichia coli, in the assay with Pseudomonas aeruginosa and in the assay on Candida albicans [3] was less than 10 mm each time. Moreover, the Activity with Rattus norvegicus [4] is given as 4.16%; in the assay with Rattus norvegicus [5], 5.22%; in the assay with Rattus norvegicus [6] it was 3.66%.
For the compound `O=[N+]([O-])c1ccc(-c2nnc(C34CC5CC(CC(C5)C3)C4)o2)c(Cl)c1`, the zone of inhibition at 200 µg/disc is less than 10 mm in the assay with Staphylococcus aureus [1]; 14 mm in the assay on Bacillus subtilis [2]; 10 mm in the assay with Escherichia coli; 10 mm in the assay on Pseudomonas aeruginosa; less than 10 mm in the assay on Candida albicans [3]. For the same compound, the results for the Activity in the assay on Rattus norvegicus [4], with Rattus norvegicus [5] and in the assay with Rattus norvegicus [6] were 19.69%, 21.65% and 19.34%, respectively.
In the case of `c1ccc(-c2nnc(NC34CC5CC(CC(C5)C3)C4)s2)cc1`, the zone of inhibition at 200 µg/disc with Staphylococcus aureus [1] was less than 10 mm; with Bacillus subtilis [2] it was less than 10 mm; in the assay with Escherichia coli it was 12 mm; with Pseudomonas aeruginosa it was less than 10 mm; in the assay on Candida albicans [3], less than 10 mm. Besides, the Activity turned out to be 19.69% in the assay with Rattus norvegicus [4], 34.05% with Rattus norvegicus [5] and 33.53% in the assay with Rattus norvegicus [6].
The MIC is the lowest concentration that inhibits growth of the organism. For the compound `Clc1ccc(-c2nnc(NC34CC5CC(CC(C5)C3)C4)s2)cc1`, the zone of inhibition at 200 µg/disc is 18 mm in the assay on Staphylococcus aureus [1]; 16 mm with Bacillus subtilis [2]; 12 mm in the assay with Escherichia coli; less than 10 mm with Pseudomonas aeruginosa; less than 10 mm in the assay with Candida albicans [3]. The Activity in the assay with Rattus norvegicus [4] is 21.63%; with Rattus norvegicus [5], 37.02%; with Rattus norvegicus [6] it was 37.11%. The same compound showed a minimal inhibitory concentration (MIC) in the assay on Staphylococcus aureus [7] of 2 µg/mL (≈ 5.78 µM).
Consider `Brc1ccc(-c2nnc(NC34CC5CC(CC(C5)C3)C4)s2)cc1`, for which the zone of inhibition at 200 µg/disc with Staphylococcus aureus [1], in the assay on Bacillus subtilis [2], in the assay with Escherichia coli, with Pseudomonas aeruginosa and in the assay on Candida albicans [3] was less than 10 mm throughout. Moreover, the figures for the Activity in the assay with Rattus norvegicus [4], in the assay on Rattus norvegicus [5] and in the assay with Rattus norvegicus [6] were 12.51%, 13.38% and 14.16%, respectively.
For the compound `c1csc(-c2nnc(NC34CC5CC(CC(C5)C3)C4)s2)c1`, the zone of inhibition at 200 µg/disc with Staphylococcus aureus [1] was less than 10 mm; in the assay on Bacillus subtilis [2], 10 mm; with Escherichia coli, less than 10 mm; in the assay with Pseudomonas aeruginosa, less than 10 mm; in the assay on Candida albicans [3], less than 10 mm. Moreover, the Activity was 15.43% in the assay on Rattus norvegicus [4], 28.62% with Rattus norvegicus [5] and 37.52% in the assay on Rattus norvegicus [6].
Take `Fc1ccc(-c2nnc(C34CC5CC(CC(C5)C3)C4)o2)cc1`: the zone of inhibition at 200 µg/disc with Staphylococcus aureus [1] was less than 10 mm; in the assay on Bacillus subtilis [2], 12 mm; with Escherichia coli it was less than 10 mm; in the assay on Pseudomonas aeruginosa, less than 10 mm; with Candida albicans [3], less than 10 mm. In addition, the values for the Activity in the assay on Rattus norvegicus [4], with Rattus norvegicus [5] and in the assay with Rattus norvegicus [6] were 11.72%, 29.15% and 38.62%, respectively.
As to `Clc1ccc(-c2nnc(C34CC5CC(CC(C5)C3)C4)o2)cc1`, the zone of inhibition at 200 µg/disc in the assay with Staphylococcus aureus [1] was less than 10 mm; with Bacillus subtilis [2], 13 mm; in the assay with Escherichia coli, 10 mm; in the assay with Pseudomonas aeruginosa, less than 10 mm; in the assay with Candida albicans [3], less than 10 mm. The Activity in the assay with Rattus norvegicus [4] is given as 34.5%; with Rattus norvegicus [5] it was 44.66%; with Rattus norvegicus [6] it was 50.71%.
Regarding `O=C(NNC(=S)NC12CC3CC(CC(C3)C1)C2)c1ccc(F)cc1`, the zone of inhibition at 200 µg/disc in the assay with Staphylococcus aureus [1] is less than 10 mm; in the assay with Bacillus subtilis [2], 13 mm; with Escherichia coli it was less than 10 mm; in the assay with Pseudomonas aeruginosa it was less than 10 mm; in the assay on Candida albicans [3], less than 10 mm.
As to `O=C(NNC(=S)NC12CC3CC(CC(C3)C1)C2)c1ccc(Cl)cc1`, the zone of inhibition at 200 µg/disc with Staphylococcus aureus [1] was less than 10 mm; in the assay with Bacillus subtilis [2], 13 mm; in the assay with Escherichia coli, less than 10 mm; in the assay with Pseudomonas aeruginosa, less than 10 mm; in the assay on Candida albicans [3], less than 10 mm. Also, in the assay with Rattus norvegicus [4], the Activity is listed as 9.11%.
Regarding `O=C(NNC(=S)NC12CC3CC(CC(C3)C1)C2)C12CC3CC(CC(C3)C1)C2`, the zone of inhibition at 200 µg/disc in the assay on Staphylococcus aureus [1] was less than 10 mm; in the assay with Bacillus subtilis [2] it was less than 10 mm; in the assay on Escherichia coli, less than 10 mm; with Pseudomonas aeruginosa it was less than 10 mm; in the assay on Candida albicans [3], 16 mm. Also, the results for the Activity in the assay with Rattus norvegicus [4], with Rattus norvegicus [5] and with Rattus norvegicus [6] were 11.34%, 13.08% and 10.12%, respectively. The same compound had an MIC in the assay with Candida albicans [8] of 4 µg/mL (≈ 10.3 µM).
Take `O=C(NNC(=S)NC12CC3CC(CC(C3)C1)C2)c1ccc(Br)cc1`: the zone of inhibition at 200 µg/disc with Staphylococcus aureus [1] was less than 10 mm; in the assay on Bacillus subtilis [2], 10 mm; with Escherichia coli it was less than 10 mm; with Pseudomonas aeruginosa it was less than 10 mm; in the assay on Candida albicans [3] it was less than 10 mm. Besides, the Activity with Rattus norvegicus [5] came to 2.34%.
On to `O=C(NNC(=S)NC12CC3CC(CC(C3)C1)C2)c1cccs1`, for which the zone of inhibition at 200 µg/disc with Staphylococcus aureus [1] was less than 10 mm; in the assay on Bacillus subtilis [2], 18 mm; in the assay with Escherichia coli it was 10 mm; in the assay on Pseudomonas aeruginosa, less than 10 mm; with Candida albicans [3], less than 10 mm. The Activity was 0.96% in the assay with Rattus norvegicus [4] and 2.16% in the assay on Rattus norvegicus [5]. In the assay on Bacillus subtilis [9], this compound yielded a minimal inhibitory concentration (MIC) of 4 µg/mL (≈ 11.9 µM).
For the compound `Fc1ccc(-c2nnc(NC34CC5CC(CC(C5)C3)C4)s2)cc1`, the zone of inhibition at 200 µg/disc with Staphylococcus aureus [1] was 14 mm; in the assay with Bacillus subtilis [2], 10 mm; in the assay on Escherichia coli, 10 mm; with Pseudomonas aeruginosa, less than 10 mm; in the assay with Candida albicans [3], less than 10 mm. In addition, the Activity is given as 18.02% with Rattus norvegicus [4], 35.55% in the assay with Rattus norvegicus [5] and 39.35% with Rattus norvegicus [6].
As to `C1C2CC3CC1CC(Nc1nnc(C45CC6CC(CC(C6)C4)C5)s1)(C2)C3`, the zone of inhibition at 200 µg/disc is less than 10 mm in the assay on Staphylococcus aureus [1], less than 10 mm in the assay on Bacillus subtilis [2], less than 10 mm in the assay on Escherichia coli and 18 mm with Candida albicans [3]. Besides, the Activity in the assay with Rattus norvegicus [4] is on record as 31.6%; in the assay on Rattus norvegicus [5], 39.65%; with Rattus norvegicus [6], 44.14%. In the assay with Candida albicans [8], the minimum inhibitory concentration (MIC) stood at 2 µg/mL (≈ 5.41 µM).
With `c1ccc(-c2nnc(C34CC5CC(CC(C5)C3)C4)o2)cc1`, the zone of inhibition at 200 µg/disc in the assay with Staphylococcus aureus [1], in the assay on Bacillus subtilis [2], in the assay with Escherichia coli, with Pseudomonas aeruginosa and in the assay on Candida albicans [3] was less than 10 mm each time. Besides, the figures for the Activity in the assay with Rattus norvegicus [4], in the assay on Rattus norvegicus [5] and in the assay on Rattus norvegicus [6] were 23.16%, 31.28% and 34.5%, respectively.
Regarding `Brc1ccc(-c2nnc(C34CC5CC(CC(C5)C3)C4)o2)cc1`, the zone of inhibition at 200 µg/disc in the assay on Staphylococcus aureus [1] was less than 10 mm; in the assay with Bacillus subtilis [2] it was 14 mm; in the assay with Escherichia coli, less than 10 mm; in the assay on Pseudomonas aeruginosa it was less than 10 mm; in the assay on Candida albicans [3] it was less than 10 mm. The Activity in the assay on Rattus norvegicus [4] was 11.6%; in the assay on Rattus norvegicus [5], 13.15%; in the assay with Rattus norvegicus [6], 13.01%.
In the case of `O=[N+]([O-])c1ccc(-c2nnc(C34CC5CC(CC(C5)C3)C4)o2)cc1`, the zone of inhibition at 200 µg/disc in the assay with Staphylococcus aureus [1], in the assay with Bacillus subtilis [2], with Escherichia coli, in the assay with Pseudomonas aeruginosa and in the assay on Candida albicans [3] was less than 10 mm in each case. Besides, the Activity with Rattus norvegicus [4] is reported as 9.92%; in the assay on Rattus norvegicus [5] it was 13.56%; with Rattus norvegicus [6], 12.08%.
`C1C2CC3CC1CC(c1nnc(C45CC6CC(CC(C6)C4)C5)o1)(C2)C3`: the zone of inhibition at 200 µg/disc was less than 10 mm in the assay on Staphylococcus aureus [1]; less than 10 mm in the assay on Bacillus subtilis [2]; less than 10 mm in the assay with Escherichia coli; less than 10 mm with Pseudomonas aeruginosa; 10 mm with Candida albicans [3]. The Activity with Rattus norvegicus [4] came out at 44.27%; with Rattus norvegicus [5], 68.97%; in the assay on Rattus norvegicus [6] it was 71.52%.
For `COc1ccc(-c2nnc(C34CC5CC(CC(C5)C3)C4)o2)cc1OC`, the zone of inhibition at 200 µg/disc with Staphylococcus aureus [1] is 18 mm; in the assay with Bacillus subtilis [2] it was 24 mm; in the assay on Escherichia coli, 12 mm; in the assay on Pseudomonas aeruginosa, less than 10 mm; in the assay with Candida albicans [3] it was less than 10 mm. Further, the figures for the Activity with Rattus norvegicus [4], in the assay with Rattus norvegicus [5] and in the assay with Rattus norvegicus [6] were 36.73%, 53.61% and 70.2%, respectively. Further, the minimum inhibitory concentration (MIC) with Staphylococcus aureus [7] is 2 µg/mL (≈ 5.88 µM); in the assay on Bacillus subtilis [9], 0.5 µg/mL (≈ 1.47 µM).

Values taken from ChEMBL document CHEMBL1142888, “Synthesis, antimicrobial, and anti-inflammatory activities of novel 2-(1-adamantyl)-5-substituted-1,3,4-oxadiazoles and 2-(1-adamantylamino)-5-substituted-1,3,4-thiadiazoles” (2007).
